Test results taken from ChEMBL document CHEMBL1122246, “Analgesic narcotic antagonists. 15. Potent narcotic agonist 7 beta-(arylalkyl)-4,5 alpha-epoxymorphinans” (1983).

Each compound was assayed on Mus musculus (assay: Narcotic agonist activity using acetic acid induced writhing in the mouse upon subcutaneous administration). Settings: not given.
Format: functional
Method in brief: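 Mouse acetic acid writhing test with subcutaneous dosing. Salt forms were given in distilled water; free bases were dissolved by adding 1 N HCl and then diluted.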

Compound	ED50 [µM/kg]
COc1ccc2c3c1O[C@H]1[C@H]4OC[C@@]4(C(O)c4ccccc4)CC4[C@@H](C2)N(C)CC[C@@]341 (stereo partly specified)	11.9

Same assay, conditions: Mus musculus, sc; read-out: ED50

Compound	ED50 [µmol/kg]
COc1ccc2c3c1OC1[C@H]4OC[C@@]4(CCCCc4ccccc4)CC4C(C2)N(CC2CC2)CCC341 (stereo partly specified)	0.61
CN1CCC23c4c5ccc(O)c4OC2[C@H](O)[C@](CO)(CCCCCCc2ccccc2)CC3C1C5 (stereo partly specified)	> 19
COc1ccc2c3c1O[C@H]1[C@@H](O)C=C[C@H]4[C@@H](C2)N(C)CC[C@@]341 [CODEINE]	10.3
COc1ccc2c3c1OC1C(=O)[C@](C)(CCCCc4ccccc4)CC4C(C2)N(CC2CCC2)CCC314 (stereo partly specified)	5.6
COc1ccc2c3c1OC1[C@H]4OC[C@@]4(CCCc4ccccc4)CC4C(C2)N(C)CCC341 (stereo partly specified)	0.046
Oc1ccc2c3c1OC1C4OC[C@@]4(CCCc4ccccc4)CC4C(C2)N(CC2CC2)CCC341 (single isomer, unassigned)	0.003
COc1ccc2c3c1O[C@H]1C(=O)CC[C@H]4[C@@H](C2)N(C)CC[C@]314 [HYDROCODONE]	2.4
Oc1ccc2c3c1OC1C4OC[C@@]4(CCCCc4ccccc4)CC4C(C2)N(CC2CCC2)CCC341 (single isomer, unassigned)	0.05
COc1ccc2c3c1OC1[C@H](O)[C@](CO)(CCCCCc4ccccc4)CC4C(C2)N(C)CCC341 (stereo partly specified)	2.3
COc1ccc2c3c1OC1[C@H]4OC[C@@]4(CCc4ccccc4)CC4C(C2)N(CC2CCC2)CCC341 (stereo partly specified)	> 16
C[C@@]1(CCCCc2ccccc2)CC2C3Cc4ccc(O)c5c4C2(CCN3CC2CCC2)C(O5)C1=O (stereo partly specified)	0.17
CC[C@]1(CO)CC2C3Cc4ccc(OC)c5c4C2(CCN3C)C(O5)[C@@H]1O (stereo partly specified)	2.7
COc1ccc2c3c1OC1[C@H](O)[C@](CO)(CCCc4ccccc4)CC4C(C2)N(CC2CCC2)CCC341 (stereo partly specified)	0.04
COc1ccc2c3c1OC1[C@H]4OC[C@@]4(CCc4ccccc4)CC4C(C2)N(C)CCC341 (stereo partly specified)	0.9
CN1CCC23c4c5ccc(O)c4OC2[C@H](O)[C@](CO)(CCCCCc2ccccc2)CC3C1C5 (stereo partly specified)	12
COc1ccc2c3c1OC1[C@H](O)[C@](CO)(CCc4ccccc4)CC4C(C2)N(C)CCC341 (stereo partly specified)	0.028
C[C@@]1(CCc2ccccc2)CC2C3Cc4ccc(O)c5c4C2(CCN3CC2CCC2)C(O5)C1=O (stereo partly specified)	0.04
CCCC[C@]1(CO)CC2C3Cc4ccc(O)c5c4C2(CCN3C)C(O5)[C@@H]1O (stereo partly specified)	0.56
COc1ccc2c3c1OC1C(=O)[C@](C)(CCc4ccccc4)CC4C(C2)N(CC2CCC2)CCC314 (stereo partly specified)	0.19
CCCC[C@]1(CO)CC2C3Cc4ccc(OC)c5c4C2(CCN3C)C(O5)[C@@H]1O (stereo partly specified)	13.7
C[C@@]1(CCCCc2ccccc2)CC2C3Cc4ccc(O)c5c4C2(CCN3CC2CC2)C(O5)C1=O (stereo partly specified)	0.11
OC[C@@]1(CCCCc2ccccc2)CC2C3Cc4ccc(O)c5c4C2(CCN3CC2CCC2)C(O5)[C@@H]1O (stereo partly specified)	21.3

Compound	ED50 [µmol/kg]
COc1ccc2c3c1OC1[C@@H](O)[C@](C)(CCc4ccccc4)CC4C(C2)N(CC2CCC2)CCC341 (stereo partly specified)	1
CN1CCC23c4c5ccc(O)c4OC2[C@H](O)[C@](CO)(CCCCc2ccccc2)CC3C1C5 (stereo partly specified)	0.003
OC[C@@]1(CCc2ccccc2)CC2C3Cc4ccc(O)c5c4C2(CCN3CC2CC2)C(O5)[C@@H]1O (stereo partly specified)	0.95
COc1ccc2c3c1OC1[C@H](O)[C@](CO)(CCc4ccccc4)CC4C(C2)N(CC2CC2)CCC341 (stereo partly specified)	0.61
COc1ccc2c3c1OC1[C@H](O)[C@@](/C=C/CCCCc4ccccc4)(CO)CC4C(C2)N(C)CCC341 (stereo partly specified)	13.9
COc1ccc2c3c1OC1[C@H]4OC[C@@]4(CCCCc4ccccc4)CC4C(C2)N(CC2CCC2)CCC341 (stereo partly specified)	2.8
COc1ccc2c3c1OC1[C@H]4OC[C@@]4(CCCc4ccccc4)CC4C(C2)N(CC2CCC2)CCC341 (stereo partly specified)	4.4
Oc1ccc2c3c1OC1C4OC[C@@]4(CCc4ccccc4)CC4C(C2)N(CC2CC2)CCC341 (single isomer, unassigned)	0.04
C=C[C@]1(CO)CC2C3Cc4ccc(OC)c5c4C2(CCN3C)C(O5)[C@@H]1O (stereo partly specified)	> 28
COc1ccc2c3c1OC1[C@H](O)[C@](CO)(CCCc4ccccc4)CC4C(C2)N(CC2CC2)CCC341 (stereo partly specified)	0.13
CN1CCC23c4c5ccc(O)c4OC2[C@H]2OC[C@@]2(CCCc2ccccc2)CC3C1C5 (stereo partly specified)	0.019
CN1CCC23c4c5ccc(O)c4OC2[C@H]2OC[C@@]2(CCCCCc2ccccc2)CC3C1C5 (stereo partly specified)	0.028
OC[C@@]1(CCCCc2ccccc2)CC2C3Cc4ccc(O)c5c4C2(CCN3CC2CC2)C(O5)[C@@H]1O (stereo partly specified)	11
COc1ccc2c3c1OC1[C@H](O)[C@](CO)(CCCCc4ccccc4)CC4C(C2)N(C)CCC341 (stereo partly specified)	0.014
CN1CCC23c4c5ccc(O)c4OC2[C@H]2OC[C@@]2(CCc2ccccc2)CC3C1C5 (stereo partly specified)	0.048
COc1ccc2c3c1OC1[C@H](O)[C@@](C=CCCCc4ccccc4)(CO)CC4C(C2)N(C)CCC341 (stereo partly specified)	4
Oc1ccc2c3c1OC1[C@H]4OC[C@@]4(CCCc4ccccc4)CC4C(C2)N(CC2CCC2)CCC341 (stereo partly specified)	0.06
COc1ccc2c3c1OC1[C@@H](O)[C@](C)(CCCCc4ccccc4)CC4C(C2)N(CC2CCC2)CCC341 (stereo partly specified)	11.3
CN1CCC23c4c5ccc(O)c4OC2[C@H](O)[C@](CO)(CCCc2ccccc2)CC3C1C5 (stereo partly specified)	0.85
COc1ccc2c3c1OC1[C@@H](O)[C@](C)(CCCCc4ccccc4)CC4C(C2)N(CC2CC2)CCC341 (stereo partly specified)	0.5
CN1CCC23c4c5ccc(O)c4OC2[C@H](O)[C@](CO)(CCc2ccccc2)CC3C1C5 (stereo partly specified)	0.004
OC[C@@]1(CCCCCc2ccccc2)CC2C3Cc4ccc(O)c5c4C2(CCN3CC2CC2)C(O5)[C@@H]1O (stereo partly specified)	> 19

Compound	ED50 [µmol/kg]
OC[C@@]1(CCCc2ccccc2)CC2C3Cc4ccc(O)c5c4C2(CCN3CC2CCC2)C(O5)[C@@H]1O (stereo partly specified)	0.57
COc1ccc2c3c1OC1[C@H]4OC[C@@]4(CCCCCc4ccccc4)CC4C(C2)N(C)CCC341 (stereo partly specified)	1.3
COc1ccc2c3c1OC1[C@H](O)[C@](CO)(CCCc4ccccc4)CC4C(C2)N(C)CCC341 (stereo partly specified)	0.39
Oc1ccc2c3c1OC1C4OC[C@@]4(CCc4ccccc4)CC4C(C2)N(CC2CCC2)CCC341 (single isomer, unassigned)	0.39
COc1ccc2c3c1O[C@H]1[C@H]4OC[C@@]4(C(O)c4ccccc4)CC4[C@@H](C2)N(C)CC[C@@]341 (stereo partly specified)	6.8
COc1ccc2c3c1OC1[C@H](O)[C@](CO)(CCCCCc4ccccc4)CC4C(C2)N(CC2CCC2)CCC341 (stereo partly specified)	0.3
COc1ccc2c3c1OC1[C@H](O)[C@](CO)(CCCCCCc4ccccc4)CC4C(C2)N(C)CCC341 (stereo partly specified)	4.5
COc1ccc2c3c1OC1[C@H](O)[C@](CO)(CCCCc4ccccc4)CC4C(C2)N(CC2CC2)CCC341 (stereo partly specified)	0.22
COc1ccc2c3c1OC1[C@H]4OC[C@@]4(CCCCc4ccccc4)CC4C(C2)N(C)CCC341 (stereo partly specified)	0.005
OC[C@@]1(CCc2ccccc2)CC2C3Cc4ccc(O)c5c4C2(CCN3CC2CCC2)C(O5)[C@@H]1O (stereo partly specified)	2.5
COc1ccc2c3c1OC1C(=O)[C@](C)(CCCCc4ccccc4)CC4C(C2)N(CC2CC2)CCC314 (stereo partly specified)	2
COc1ccc2c3c1OC1[C@H](O)[C@](CO)(CCc4ccccc4)CC4C(C2)N(CC2CCC2)CCC341 (stereo partly specified)	0.7
COc1ccc2c3c1OC1C4OC[C@@]4(CCc4ccccc4)CC4C(C2)N(CC2CC2)CCC341 (single isomer, unassigned)	0.57
CN1CCC23c4c5ccc(O)c4OC2[C@H]2OC[C@@]2(CCCCc2ccccc2)CC3C1C5 (stereo partly specified)	0.024
COc1ccc2c3c1OC1[C@H](O)[C@](CO)(CCCCc4ccccc4)CC4C(C2)N(CC2CCC2)CCC341 (stereo partly specified)	0.52
Oc1ccc2c3c1OC1[C@H]4OC[C@@]4(CCCCc4ccccc4)CC4C(C2)N(CC2CC2)CCC341 (stereo partly specified)	0.015
OC[C@@]1(CCCc2ccccc2)CC2C3Cc4ccc(O)c5c4C2(CCN3CC2CC2)C(O5)[C@@H]1O (stereo partly specified)	0.47
COc1ccc2c3c1OC1[C@H](O)[C@](CO)(CCCCCc4ccccc4)CC4C(C2)N(CC2CC2)CCC341 (stereo partly specified)	0.4
COc1ccc2c3c1O[C@H]1[C@H](O)[C@](CO)(C(O)c4ccccc4)CC4[C@@H](C2)N(C)CC[C@@]341 (stereo partly specified)	2.3
OC[C@@]1(CCCCCc2ccccc2)CC2C3Cc4ccc(O)c5c4C2(CCN3CC2CCC2)C(O5)[C@@H]1O (stereo partly specified)	> 18
COc1ccc2c3c1OC1[C@H](O)[C@@](/C=C/Cc4ccccc4)(CO)CC4C(C2)N(C)CCC341 (stereo partly specified)	1.1
